The test system of series [1] is Rattus norvegicus. The series can be described thus: Toxicity in rat assessed as decrease in water consumption at 1 nmol, icv measured over 120 mins. The format is organism-based. The note with it: in vivo, icv_or_intrathecal, 2 h.
Series [2] concerns Rattus norvegicus. In words: Toxicity in rat assessed as decrease in activity at 1 nmol, icv measured over 120 mins. The settings on record: in vivo, icv_or_intrathecal, 2 h. The format is organism-based.
Series [3] has as its target T1, Growth hormone secretagogue receptor type 1 (Homo sapiens, UniProt Q92847). In words: Activation of human ghrelin receptor expressed in COS 7 cells using [2-3H]myo-inositol by inositol triphosphate turnover assay. The format is functional, cell-based. A digest of the protocol: (§1)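 Stimulated with seven to nine peptide concentrations, stopped by aspirating medium. Lysate supernatant purified on anion-exchange resin. Emax = difference between constitutive activity and activity at maximal peptide effect; EC50 = half-maximal concentration.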

The target of series [4] is T1, Growth hormone secretagogue receptor type 1. The series can be described thus: Displacement of [125I]-His-ghrelin from human ghrelin receptor expressed in COS7 cells incubated for 75 mins by scintillation counting based assay. The format is cell-based, COS-7. (Displacement assays read how much labelled ligand stays bound in the presence of the test substance.)
For series [5] the target is unchanged. The series can be described thus: Ratio of EC50 of ghrelin to EC50 of compound at human ghrelin receptor expressed in COS 7 cells using [2-3H]myo-inositol by inositol triphosphate turnover assay. The format is functional, cell-based.
For series [6] the target is unchanged. The series can be described thus: Agonist activity at FLAG-tagged human ghrelin receptor expressed in COS 7 cells using [2-3H]myo-inositol by inositol triphosphate turnover assay. Type of series: functional, cell-based. A digest of the protocol:
(§2)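 COS7 cells transiently or stably (hygromycin B 0.4 mg/mL) transfected with receptor; transient cells exposed 14 h to receptor DNA with metafectene. Day after transfection/seeding, labelled with [2-3H]myo-inositol (2 μCi/mL), then stimulated with seven to nine peptide concentrations; stopped by aspirating medium, lysate supernatant purified on anion-exchange resin. EC50 = half-maximal effect; Emax = difference between constitutive activity and maximal-effect activity.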

Series [7] has the same target. The series can be described thus: Agonist activity at human ghrelin receptor expressed in COS 7 cells using [2-3H]myo-inositol by inositol triphosphate turnover assay relative to untreated control. Type of series: functional, cell-based. In short, it runs like this:
as §1

Series [8] deals with Growth hormone secretagogue receptor type 1 (Homo sapiens, UniProt Q92847, F119S). In words: Agonist activity at FLAG-tagged human ghrelin receptor Phe119:Ser mutant expressed in COS 7 cells using [2-3H]myo-inositol by inositol triphosphate turnover assay. The format is functional, cell-based.
Growth hormone secretagogue receptor type 1 (Homo sapiens, UniProt Q92847, F119S), sequence (Q92847 whole entry F119S): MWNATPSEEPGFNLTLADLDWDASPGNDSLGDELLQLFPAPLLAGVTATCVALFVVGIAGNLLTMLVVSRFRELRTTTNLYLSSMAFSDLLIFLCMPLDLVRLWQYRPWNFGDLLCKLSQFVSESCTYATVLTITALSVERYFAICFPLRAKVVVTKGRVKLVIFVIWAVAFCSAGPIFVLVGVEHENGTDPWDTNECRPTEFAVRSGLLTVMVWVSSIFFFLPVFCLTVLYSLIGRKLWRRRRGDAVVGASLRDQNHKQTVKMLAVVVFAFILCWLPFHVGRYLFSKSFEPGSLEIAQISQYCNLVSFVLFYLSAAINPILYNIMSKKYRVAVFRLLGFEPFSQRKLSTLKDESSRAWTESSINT
Series [9] concerns the target Growth hormone secretagogue receptor type 1 (Homo sapiens, UniProt Q92847, S123A). The series can be described thus: Agonist activity at FLAG-tagged human ghrelin receptor Ser123:Ala mutant expressed in COS 7 cells using [2-3H]myo-inositol by inositol triphosphate turnover assay. The format is functional, cell-based. A digest of the protocol: as §2

Data on 8 compounds can be found in ChEMBL document CHEMBL2169767 (J Med Chem, 2012).

pEC50, pIC50, pKi: −log10 of the molar value. Where a SMILES comes first, the peptide text is derived from it. [ ]: non-standard residue; d: D form. d1Nal = N[C@H](Cc1cccc2ccccc12)C(=O)O; Phg = N[C@H](C(=O)O)c1ccccc1 A value given as a limit tells only on which side of the number the result lay.

T1 sequence (Q92847 whole entry): as the sequence (Q92847 whole entry F119S) above, with S119F counted along it
Growth hormone secretagogue receptor type 1 (Homo sapiens, UniProt Q92847, S123A), sequence (Q92847 whole entry S123A): as the sequence (Q92847 whole entry F119S) above, with S119F, S123A counted along it

For `CC(C)C[C@H](NC(=O)[C@H](CC(C)C)NC(=O)[C@@H](Cc1c[nH]c2ccccc12)NC(=O)[C@H](Cc1ccccc1)NC(=O)[C@@H](Cc1cccc2ccccc12)NC(=O)[C@@H](N)CCCCN)C(N)=O`, the Activity result with Rattus norvegicus [1] and with Rattus norvegicus [2] was “Toxic” in each case.

Regarding `CC(C)C[C@H](NC(=O)[C@H](CC(C)C)NC(=O)[C@@H](Cc1c[nH]c2ccccc12)NC(=O)[C@@H](NC(=O)[C@@H](Cc1cccc2ccccc12)NC(=O)[C@@H](N)CCCCN)c1ccccc1)C(N)=O` (H-K[d1Nal][Phg][dW]LL-NH2), the pEC50 in series [3] was below 6.00.

`CC(C)C[C@H](NC(=O)[C@H](CC(C)C)NC(=O)[C@H](NC(=O)[C@H](Cc1ccccc1)NC(=O)[C@@H](Cc1c[nH]c2ccccc12)NC(=O)[C@@H](N)CCCCN)C(c1ccccc1)c1ccccc1)C(N)=O` had a pIC50 in [4] of at most 6.00. This compound also gave a negative-log EC50 (pEC50) in series [3] below 6.00. In addition, in [5], the Ratio EC50 was above 700.

The compound `CC(C)C[C@H](NC(=O)[C@H](CC(C)C)NC(=O)[C@@H](Cc1ccc(-c2ccccc2)cc1)NC(=O)[C@H](Cc1ccccc1)NC(=O)[C@@H](Cc1c[nH]c2ccccc12)NC(=O)[C@@H](N)CCCCN)C(N)=O` gave a pIC50 in [4] of at most 6.00. This compound also showed a negative-log EC50 (pEC50) in series [3] below 6.00. The Ratio EC50 in [5] is above 700.

Compound `CC(C)C[C@H](NC(=O)[C@H](CC(C)C)NC(=O)[C@@H](Cc1ccc2ccccc2c1)NC(=O)[C@H](Cc1ccccc1)NC(=O)[C@@H](Cc1c[nH]c2ccccc12)NC(=O)[C@@H](N)CCCCN)C(N)=O` gave a pKi in [4] of 6.63. Moreover, the results for the negative logarithm of the EC50 (pEC50) in series [6], in [8] and in [9] were 8.14, 7.87 and 8.17, respectively. Also, in [7], the Emax was 156%. Also, the Ratio EC50 in series [5] worked out at 9.

`CC(C)C[C@H](NC(=O)[C@H](CC(C)C)NC(=O)[C@@H](Cc1cccc2ccccc12)NC(=O)[C@H](Cc1ccccc1)NC(=O)[C@@H](Cc1cccc2ccccc12)NC(=O)[C@@H](N)CCCCN)C(N)=O` gave a pEC50 in series [3] below 6.00.

For the compound `CC(C)C[C@H](NC(=O)[C@H](CC(C)C)NC(=O)[C@@H](Cc1ccc(C(=O)c2ccccc2)cc1)NC(=O)[C@H](Cc1ccccc1)NC(=O)[C@@H](Cc1c[nH]c2ccccc12)NC(=O)[C@@H](N)CCCCN)C(N)=O`, in [4], the pIC50 is at most 6.00. The pEC50 in [3] was below 6.00. Also, in series [5], the Ratio EC50 was above 700.

As for `CC(C)C[C@H](NC(=O)[C@H](CC(C)C)NC(=O)[C@@H](Cc1cccc2ccccc12)NC(=O)[C@H](Cc1ccccc1)NC(=O)[C@@H](Cc1c[nH]c2ccccc12)NC(=O)[C@@H](N)CCCCN)C(N)=O`, the pKi in [4] was 6.61. The Emax in series [7] stood at 54%. The Ratio EC50 in series [5] turned out to be 12.8.

A word on the pEC50: it is the EC50 on a negative log10 scale, so that one unit is a factor of ten. Higher therefore signals a small EC50. As a reminder, the pIC50 is the negative decadic logarithm of the IC50, by convention in mol/L. Lower therefore signals a high IC50. The term pKi denotes the negative decadic logarithm of the Ki, by convention in mol/L. A lower pKi goes with a high Ki.
